These results are taken from ChEMBL document CHEMBL3085762, “Expeditious synthesis, enantiomeric resolution, and enantiomer functional characterization of (4-(4-bromophenyl)-3a,4,5,9b-tetrahydro-3H-cyclopenta[c]quinoline-8-sulfonamide (4BP-TQS): an allosteric agonist-positive allosteric modulator of α7 nicotinic acetylcholine receptors” (J Med Chem, 2013).

Activity calls are given as the source filed them. The rule behind the calls is not given here.

Holding throughout (assay type): cell-based
Test [1] concerns the target T1, Neuronal acetylcholine receptor subunit alpha-7 (Homo sapiens, UniProt P36544). The test is described as follows: Potency index, ratio of ACh EC50 to compound EC50 for human alpha7 nAChR expressed in Xenopus oocytes.
Test [2] concerns the target T1, Neuronal acetylcholine receptor subunit alpha-7. The experiment in a line: Agonist activity at human alpha7 nAChR expressed in Xenopus oocytes at 60 uM after 5 mins by two-electrode voltage clamp method relative to ACh.
Test [3] has the same target. The experiment in a line: Positive allosteric modulation of human alpha7 nAChR expressed in Xenopus oocytes assessed as potentiation of ACh-induced response at 30 uM measured over 5 mins by two-electrode voltage clamp method in presence of choline. The procedure, abridged: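 α7-expressing Xenopus oocytes get control 60 μM ACh applications, then 300 μM choline together with 30 μM drug (racemate or single enantiomer). Potentiation is measured by two-electrode voltage clamp and normalized to the initial ACh controls.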

Test [4] has the same target. The experiment in a line: Positive allosteric modulation of human alpha7 nAChR expressed in Xenopus oocytes assessed as potentiation of ACh-induced response at 10 uM measured over 120 secs by two-electrode voltage clamp method.
Test [5] has the same target. The experiment in a line: Allosteric agonist activity at human alpha7 nAChR expressed in Xenopus oocytes at 10 uM measured over 120 secs by two-electrode voltage clamp method. The procedure, abridged: (§1)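 Xenopus oocytes expressing human α7 receive control 60 μM ACh, then 10 μM drug alone or with 10 μM of the other enantiomer. Pre-incubation is 30 s or 5 min, followed by ACh to assess potentiation. Responses are measured over a 120-second interval from the start of drug application. Potentiation is followed over 20 minutes. Two-electrode voltage clamp.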

For test [6] the target is unchanged. The test is described as follows: Positive allosteric modulation of human alpha7 nAChR expressed in Xenopus oocytes assessed as potentiation of ACh-induced response at 10 uM treated 4 mins prior to ACh addition by two-electrode voltage clamp method.
For test [7] the target is unchanged. The experiment in a line: Positive allosteric modulation of human alpha7 nAChR expressed in Xenopus oocytes assessed as potentiation of ACh-induced response at 10 uM preincubated for 5 mins measured over 20 mins by two-electrode voltage clamp method. An outline of the steps:
as §1

For test [8] the target is unchanged. The test is described as follows: Allosteric agonist activity at human alpha7 nAChR expressed in Xenopus oocytes at 10 uM preincubated for 5 mins by two-electrode voltage clamp method. The procedure, abridged:
as §1

Test [9] has the same target. The experiment in a line: Positive allosteric modulation of human alpha7 nAChR expressed in Xenopus oocytes assessed as potentiation of ACh-induced response after 20 secs by two-electrode voltage clamp method.
For test [10] the target is unchanged. The test is described as follows: Allosteric agonist activity at human alpha7 nAChR expressed in Xenopus oocytes after 20 secs by two-electrode voltage clamp method. The procedure, abridged:
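Human α7 nAChR in Xenopus oocytes under two-electrode voltage clamp. Control applications of 60 μM ACh come first, then a standard 20-second drug application over a range of concentrations. Net-charge response is normalized to the mean of the two initial ACh controls. At least four oocytes per condition. EC50 is taken from the concentration-response curve.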

T1 sequence (P36544 whole entry): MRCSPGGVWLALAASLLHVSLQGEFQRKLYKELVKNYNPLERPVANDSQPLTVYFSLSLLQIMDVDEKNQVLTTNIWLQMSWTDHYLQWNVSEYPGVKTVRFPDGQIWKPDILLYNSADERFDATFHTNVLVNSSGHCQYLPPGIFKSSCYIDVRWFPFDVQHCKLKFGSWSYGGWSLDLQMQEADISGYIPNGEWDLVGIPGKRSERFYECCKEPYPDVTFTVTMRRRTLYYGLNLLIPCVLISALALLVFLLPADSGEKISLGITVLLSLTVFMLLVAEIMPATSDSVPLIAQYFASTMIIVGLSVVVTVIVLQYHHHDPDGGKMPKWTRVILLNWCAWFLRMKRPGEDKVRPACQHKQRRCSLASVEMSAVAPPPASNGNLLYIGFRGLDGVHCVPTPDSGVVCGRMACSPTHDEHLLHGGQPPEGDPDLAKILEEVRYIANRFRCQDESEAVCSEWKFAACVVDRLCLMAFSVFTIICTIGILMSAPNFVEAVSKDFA

Regarding `NS(=O)(=O)c1ccc2c(c1)[C@H]1C=CC[C@H]1C(c1ccc(Br)cc1)N2` (mixture of isomers), the Ratio EC50 in test [1] stood at 8. This compound also showed a fold change (FC) in test [2] of 45. In test [3], the outcome was Active.
On to `NS(=O)(=O)c1ccc2c(c1)[C@@H]1C=CC[C@@H]1[C@H](c1ccc(Br)cc1)N2`, for which the result in test [4] and in test [5] was inactive.
On to `NS(=O)(=O)c1ccc2c(c1)[C@H]1C=CC[C@H]1[C@@H](c1ccc(Br)cc1)N2`, for which the result in test [6], in test [3], in test [7], in test [8] and in test [5] was Active. Moreover, the Activity entry in test [9] is “Dose-dependent effect”. Also, the concentration for a half-maximal effect (EC50) in test [10] worked out at 28 µM.
